Laboratory results as given in ChEMBL document CHEMBL3616436, “Synthesis, cytotoxicity and antimicrobial activity of thiourea derivatives incorporating 3-(trifluoromethyl)phenyl moiety” (Eur J Med Chem, 2015).
Values after ≈ are worked out from the molar mass of the structure shown. Active and inactive are the calls of the source. The rule behind the calls is not given here.

Tests used:
Staphylococcus aureus [1] = assay: Ratio of ciprofloxacin MIC to compound MIC for hospital methicillin-resistant Staphylococcus aureus 573/11 after 18 hrs by twofold serial microdilution method; assay type: functional
In short: (§1)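 Ratio of MICs for ciprofloxacin and test agent, each from twofold serial broth microdilution in Mueller-Hinton broth following CLSI guidelines. DMSO stock was diluted in sterile water to 0.125–512 µg/mL, with a final inoculum of 10^5 CFU/mL.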

Staphylococcus aureus [2] = assay: Ratio of ciprofloxacin MIC to compound MIC for hospital methicillin-resistant Staphylococcus aureus 81/05 after 18 hrs by twofold serial microdilution method; assay type: functional; in short: as §1
Staphylococcus aureus [3] = assay: Ratio of ciprofloxacin MIC to compound MIC for hospital methicillin-resistant Staphylococcus aureus 53/05 after 18 hrs by twofold serial microdilution method; assay type: functional; in short: as §1
Staphylococcus aureus [4] = assay: Ratio of ciprofloxacin MIC to compound MIC for hospital methicillin-resistant Staphylococcus aureus 54/05 after 18 hrs by twofold serial microdilution method; assay type: functional; in short: as §1
[5] = test system: Staphylococcus epidermidis; assay: Antimicrobial activity against hospital methicillin-resistant Staphylococcus epidermidis 62/04 after 18 hrs by twofold serial microdilution method; assay type: functional; settings: 62/04, 18 h
In short: (§2)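 Twofold serial microdilution in Mueller-Hinton broth. Compound stock was made in DMSO and diluted in sterile water. Tested range was 0.125–512 µg/mL. Final inoculum was 10^5 CFU/mL. Plates were incubated 18 h at 35 °C. MIC is the lowest concentration preventing visible growth.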

Staphylococcus aureus [6] = assay: Antimicrobial activity against hospital methicillin-resistant Staphylococcus aureus 53/05 after 18 hrs by twofold serial microdilution method; assay type: functional; settings: 53/05, 18 h; in short: as §2
Staphylococcus aureus [7] = assay: Ratio of ciprofloxacin MIC to compound MIC for hospital methicillin-resistant Staphylococcus aureus 80/05 after 18 hrs by twofold serial microdilution method; assay type: functional; in short: as §1
[8] = test system: Staphylococcus epidermidis; assay: Ratio of ciprofloxacin MIC to compound MIC for hospital methicillin-resistant Staphylococcus epidermidis […]/[…] after 18 hrs by twofold serial microdilution method; assay type: functional, 16/04
[9] = test system: Staphylococcus epidermidis; assay: Antimicrobial activity against hospital methicillin-resistant Staphylococcus epidermidis 23/04 after 18 hrs by twofold serial microdilution method; assay type: functional; settings: 23/04, 18 h; in short: as §2
Staphylococcus aureus [10] = assay: Antimicrobial activity against Staphylococcus aureus ATCC 6538 after 18 hrs by twofold serial microdilution method; assay type: functional; settings: ATCC 6538, 18 h
Staphylococcus aureus [11] = assay: Antimicrobial activity against Staphylococcus aureus NCTC 4163 after 18 hrs by twofold serial microdilution method; assay type: functional; settings: NCTC 4163, 18 h
[12] = test system: Staphylococcus epidermidis; assay: Ratio of ciprofloxacin MIC to compound MIC for hospital methicillin-resistant Staphylococcus epidermidis 151/04 after 18 hrs by twofold serial microdilution method; assay type: functional; in short: as §1
[13] = test system: Staphylococcus epidermidis; assay: Antimicrobial activity against hospital methicillin-resistant Staphylococcus epidermidis 151/04 after 18 hrs by twofold serial microdilution method; assay type: functional; settings: 151/04, 18 h; in short: as §2
Staphylococcus aureus [14] = assay: Ratio of ciprofloxacin MIC to compound MIC for hospital methicillin-resistant Staphylococcus aureus 522/11 after 18 hrs by twofold serial microdilution method; assay type: functional; in short: as §1
Staphylococcus aureus [15] = assay: Antimicrobial activity against hospital methicillin-resistant Staphylococcus aureus 54/05 after 18 hrs by twofold serial microdilution method; assay type: functional; settings: 54/05, 18 h; in short: as §2
Staphylococcus aureus [16] = assay: Antimicrobial activity against hospital methicillin-resistant Staphylococcus aureus 79/05 after 18 hrs by twofold serial microdilution method; assay type: functional; settings: 79/05, 18 h; in short: as §2
Staphylococcus aureus [17] = assay: Ratio of ciprofloxacin MIC to compound MIC for hospital methicillin-resistant Staphylococcus aureus 57/05 after 18 hrs by twofold serial microdilution method; assay type: functional; in short: as §1
[18] = Cytotoxicity against human MT4 cells; assay type: cell-based
[19] = test system: Staphylococcus epidermidis; assay: Ratio of ciprofloxacin MIC to compound MIC for hospital methicillin-resistant Staphylococcus epidermidis 24/04 after 18 hrs by twofold serial microdilution method; assay type: functional
Human alphaherpesvirus 1 = assay: Antiviral activity against Human herpesvirus 1 KOS ATCC VR-1493 infected in African green monkey Vero 76 cells assessed as reduction of virus-plaque formation after 3 days by crystal violet staining; assay type: functional, organism-based; settings: Human alphaherpesvirus 1, KOS ATCC VR1493, Vero, 72 h
In short: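 Plaque reduction: Vero-76 at 2x10^5 cells/well grown to confluent monolayers, infected 2 h at 50–100 PFU/well; after removing unadsorbed virus, overlay of D-MEM, 1% inactivated FBS, 0.75% methylcellulose with or without serial compound dilutions; 3 days at 37°C, fixed and stained with crystal violet in 50% ethanol, plaques counted; EC50 by linear regression.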

Staphylococcus aureus [20] = assay: Ratio of ciprofloxacin MIC to compound MIC for hospital methicillin-resistant Staphylococcus aureus 79/05 after 18 hrs by twofold serial microdilution method; assay type: functional; in short: as §1
[21] = Antiviral activity against Bovine viral diarrhea virus 1-NADL ATCC VR-534 infected in MDBK cells assessed as protection against virus-induced cytopathogenicity after 3 to 4 days by MTT assay; assay type: functional, cell-based; settings: Bovine viral diarrhea virus isolates and strains, ATCC VR-534, MDBK
In short: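 Cells seeded in 96-well plates (BHK 5x10^4, MDBK 3x10^4 cells/well), grown overnight to confluence, infected at m.o.i. 0.01 (BHK for Reo-1, MDBK for BVDV); serial compound dilutions in maintenance medium with 0.5% inactivated FBS added after 1 h; viability by MTT after 3–4 days at 37°C; EC50 for 50% protection by linear regression.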

[22] = test system: Staphylococcus epidermidis; assay: Ratio of ciprofloxacin MIC to compound MIC for hospital methicillin-resistant Staphylococcus epidermidis 23/04 after 18 hrs by twofold serial microdilution method; assay type: functional; in short: as §1
Micrococcus luteus = assay: Antimicrobial activity against Micrococcus luteus ATCC 10240 at 400 ug after 18 hrs by disc-diffusion method; assay type: functional; settings: ATCC 10240, 18 h, read-out: IZ
In short: (§3)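 Disc diffusion on Mueller-Hinton II agar per CLSI; 9 mm paper discs loaded with 400 µg compound from DMSO solution, dried, placed on agar; growth inhibition zone diameter read after 18 h at 35°C.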

[23] = test system: Staphylococcus epidermidis; assay: Antimicrobial activity against Staphylococcus epidermidis ATCC 12228 after 18 hrs by twofold serial microdilution method; assay type: functional; settings: ATCC 12228, 18 h
[24] = test system: Mycobacterium tuberculosis; assay: Antimycobacterial activity against drug-sensitive Mycobacterium tuberculosis Spec. 192; assay type: functional
In short: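 Classical test-tube successive-dilution method in Youmans' modification of Proskauer and Beck liquid medium with 10% bovine serum. Inoculum came from 14-day cultures. DMSO stock was 10 mg/mL, diluted geometrically in medium. Tubes were incubated at 37 °C. Concentrations tested were 3.1, 6.2, 12.5, 25, 50 and 100 µg/ml. MIC is the minimum concentration inhibiting growth relative to compound-free tubes.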

Enterococcus faecalis = assay: Antimicrobial activity against Enterococcus faecalis ATCC 29212 at 400 ug after 18 hrs by disc-diffusion method; assay type: functional; settings: for zone of inhibition at 400 µg/disc: ATCC 29212, 18 h, read-out: IZ; in short: as §3
[25] = test system: Staphylococcus epidermidis; assay: Antimicrobial activity against hospital methicillin-resistant Staphylococcus epidermidis 76/04 after 18 hrs by twofold serial microdilution method; assay type: functional; settings: 76/04, 18 h; in short: as §2
Staphylococcus aureus [26] = assay: Antimicrobial activity against Staphylococcus aureus ATCC 6538 at 400 ug after 18 hrs by disc-diffusion method; assay type: functional; settings: ATCC 6538, 18 h, read-out: IZ; in short: as §3
[27] = test system: Staphylococcus epidermidis; assay: Antimicrobial activity against Staphylococcus epidermidis ATCC 35984 after 18 hrs by twofold serial microdilution method; assay type: functional; settings: ATCC 35984, 18 h
Staphylococcus aureus [28] = assay: Antimicrobial activity against hospital methicillin-resistant Staphylococcus aureus 80/05 after 18 hrs by twofold serial microdilution method; assay type: functional; settings: 80/05, 18 h; in short: as §2

SMILES | Ratio (Staphylococcus aureus [1]) | Ratio (Staphylococcus aureus [2]) | Ratio (Staphylococcus aureus [3]) | Ratio (Staphylococcus aureus [4]) | MIC [5] [µg/mL] | MIC (Staphylococcus aureus [6]) [µg/mL] | Ratio (Staphylococcus aureus [7]) | Ratio [8] | MIC [9] [µg/mL] | MIC (Staphylococcus aureus [10]) [µg/mL] | MIC (Staphylococcus aureus [11]) [µg/mL] | Ratio [12] | MIC [13] [µg/mL] | Ratio (Staphylococcus aureus [14]) | MIC (Staphylococcus aureus [15]) [µg/mL] | MIC (Staphylococcus aureus [16]) [µg/mL] | Ratio (Staphylococcus aureus [17]) | Ratio [19] | EC50 (Human alphaherpesvirus 1) [µM] | Ratio (Staphylococcus aureus [20]) | further results
Fc1cccc(NC(=S)Nc2cccc(C(F)(F)F)c2)c1 | 128 | 128 | 128 | 128 | 8 (≈ 25.5 µM) | 4 (≈ 12.7 µM) | 128 | 128 | 8 (≈ 25.5 µM) | 4 (≈ 12.7 µM) | 4 (≈ 12.7 µM) | 128 | 16 (≈ 50.9 µM) | 128 | 8 (≈ 25.5 µM) | 8 (≈ 25.5 µM) | 128 | 128 | > 20 | 128 | CC50 [18]: 20 µM; EC50 [21]: > 10 µM; Ratio [22]: 128; zone of inhibition at 400 µg/disc (Micrococcus luteus): 21 mm; MIC [23]: 8 µg/mL (≈ 25.5 µM); MIC [24]: > 100 µg/mL; zone of inhibition at 400 µg/disc (Enterococcus faecalis): 14 mm; MIC [25]: 16 µg/mL (≈ 50.9 µM); zone of inhibition at 400 µg/disc (Staphylococcus aureus [26]): 20 mm; MIC [27]: 8 µg/mL (≈ 25.5 µM); MIC (Staphylococcus aureus [28]): 8 µg/mL (≈ 25.5 µM)
FC(F)(F)c1cccc(NC(S)=NCc2ccccc2)c1 | 128 | 128 | 128 | 128 | 16 (≈ 51.6 µM) | 8 (≈ 25.8 µM) | 128 | 128 | 16 (≈ 51.6 µM) | 8 (≈ 25.8 µM) | 16 (≈ 51.6 µM) | 128 | 16 (≈ 51.6 µM) | 128 | 8 (≈ 25.8 µM) | 16 (≈ 51.6 µM) | 128 | 128 | > 35 | 128 | CC50 [18]: 45 µM; EC50 [21]: > 40 µM; Ratio [22]: 128; zone of inhibition at 400 µg/disc (Micrococcus luteus): 15 mm; MIC [23]: 32 µg/mL (≈ 103 µM); MIC [24]: 25 µg/mL (≈ 80.6 µM); inhibition zone (IZ) (Enterococcus faecalis): inactive; MIC [25]: 8 µg/mL (≈ 25.8 µM); zone of inhibition at 400 µg/disc (Staphylococcus aureus [26]): 15 mm; MIC [27]: 16 µg/mL (≈ 51.6 µM); MIC (Staphylococcus aureus [28]): 16 µg/mL (≈ 51.6 µM)
FC(F)(F)c1cccc(NC(S)=Nc2ccc(Cl)c(Cl)c2)c1 | 128 | 128 | 128 | 128 | 1 (≈ 2.74 µM) | 2 (≈ 5.48 µM) | 128 | 128 | 1 (≈ 2.74 µM) | 0.5 (≈ 1.37 µM) | 0.5 (≈ 1.37 µM) | 128 | 1 (≈ 2.74 µM) | 128 | 2 (≈ 5.48 µM) | 2 (≈ 5.48 µM) | 128 | 128 | > 16 | 128 | EC50 [21]: > 10 µM; Ratio [22]: 128; zone of inhibition at 400 µg/disc (Micrococcus luteus): 16 mm; MIC [23]: 2 µg/mL (≈ 5.48 µM); MIC [24]: 100 µg/mL (≈ 274 µM); zone of inhibition at 400 µg/disc (Enterococcus faecalis): 12 mm; MIC [25]: 1 µg/mL (≈ 2.74 µM); zone of inhibition at 400 µg/disc (Staphylococcus aureus [26]): 14 mm; MIC [27]: 1 µg/mL (≈ 2.74 µM); MIC (Staphylococcus aureus [28]): 2 µg/mL (≈ 5.48 µM)
